Data reported in paper PMC12640659 (Chemmedchem, 2025).
≈ marks a conversion by molar mass, not a printed value. Where two headings read alike, the source gives them in different places.

Key:
[1] = tested on: MDA‐MB‐231 triple‐negative breast cancer (TNBC) cell line; experiment: Resazurin cytotoxicity assay, MDA-MB-231; type: cell-based; settings: for IC50: read-out: IC50 MDA‐MB231; for SI (MDA‐MB231): selectivity index versus nontumorigenic MCF12A
In short: (§1)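 Cells were seeded at 5.0 × 10^3 per well and left to attach overnight at 37 °C, 9% CO2, then treated with test compound for 96 h. A […] resazurin solution was added for 2–4 h at 37 °C and fluorescence read at ex 560/em 590 nm. Assays were run in triplicate, and IC50 was obtained by nonlinear regression.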

HCC70 TNBC cell line = experiment: Resazurin cytotoxicity assay, HCC70; type: cell-based; settings: for IC50: read-out: IC50 HCC70; for SI (HCC70): selectivity index versus nontumorigenic MCF12A
In short: as §1

[2] = tested on: MCF‐7 hormone receptor‐positive breast cancer cell line; experiment: Resazurin cytotoxicity assay, MCF7; type: cell-based; settings: for IC50: read-out: IC50 MCF7; for SI (MCF7): selectivity index versus nontumorigenic MCF12A
In short: as §1

A. baumannii ATCC 19606 = experiment: Antibacterial resazurin assay, A. baumannii; type: cell-based, Acinetobacter baumannii; settings: for MIC: Acinetobacter baumannii, ATCC19606, 6 h, read-out: MIC A. baumannii; for MIC A. baumannii: resazurin, 6 h, mean ± SD
In short: (§2)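 Twofold dilutions of test compound (100–0.78 μM) were incubated with mid-log bacteria in LB broth at 37 °C for 6 h. Precultures were grown in LB for P. aeruginosa, S. aureus and E. coli, and in TSB for A. baumannii and K. pneumoniae. Cultures were diluted 1:1000, except S. aureus at 1:500. Resazurin (0.13 mg mL−1 solution) was added for 15–30 min and fluorescence read at 560/590 nm. Assays were run in duplicate with novobiocin and nalidixic acid controls, and MIC was fitted by nonlinear regression.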

P. aeruginosa ATCC 27853 = experiment: Antibacterial resazurin assay, P. aeruginosa; type: cell-based, Pseudomonas aeruginosa; settings: for MIC: Pseudomonas aeruginosa, ATCC27853, 6 h, read-out: MIC P. aeruginosa; for MIC P. aeruginosa: resazurin, 6 h, mean ± SD
In short: as §2

[3] = tested on: K. pneumoniae ST512‐K30BO; experiment: Antibacterial resazurin assay, drug-resistant K. pneumoniae; type: cell-based, Klebsiella pneumoniae; settings: 6 h; for MIC: Klebsiella pneumoniae, read-out: MIC K. pneumoniae; for MIC K. pneumoniae: resazurin, drug‐resistant ST512 strain, sixth column pair of SI-15
In short: as §2

HeLa cells = experiment: Cytotoxicity against HeLa cells; type: cell-based; settings: Homo sapiens, read-out: IC50 HeLa cell
S. aureus ATCC 12600 [4] = experiment: Antibacterial resazurin assay, S. aureus; type: cell-based, Staphylococcus aureus; settings: for MIC: Staphylococcus aureus, ATCC12600, 6 h, read-out: MIC S. aureus; for MIC S. aureus: resazurin, 6 h, mean ± SD
In short: as §2

[5] = tested on: nontumorigenic breast epithelial cell line MCF12A; experiment: Resazurin cytotoxicity assay, MCF12A; type: cell-based; settings: Homo sapiens, MCF-12A, 96 h, read-out: IC50 MCF12A
In short: as §1

E. coli ATCC 10536 [6] = experiment: Antibacterial resazurin assay, E. coli; type: cell-based, Escherichia coli; settings: for MIC: Escherichia coli, ATCC10536, 6 h, read-out: MIC E. coli; for MIC E. coli: resazurin, 6 h, mean ± SD
In short: as §2

E. coli ATCC 10536 [7] = experiment: Time-kill kinetics, E. coli; type: cell-based, Escherichia coli; settings: at 1x and 4x MICs, up to 5 h
In short: (§3)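 At 0.5, 1, 2, 3, 4 and 5 h, samples were pelleted, resuspended in 10 mM MgSO4 and serially diluted tenfold. Dilutions were spotted on LB agar for 16 h at 37 °C, and growth was compared visually with the untreated control.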

S. aureus ATCC 12600 [8] = experiment: Time-kill kinetics, S. aureus; type: cell-based, Staphylococcus aureus; settings: at 1x and 4x MICs, up to 5 h
In short: as §3

[9] = resazurin, 96 h, mean ± SD (n = 3)

Compound | IC50 [1, 9] [µM] | SI (MDA‐MB231) [1] | IC50 (HCC70 TNBC cell line; [9]) [µM] | SI (HCC70) (HCC70 TNBC cell line) | IC50 [2, 9] [µM] | SI (MCF7) [2] | MIC A. baumannii (A. baumannii ATCC 19606) [µM] | MIC P. aeruginosa (P. aeruginosa ATCC 27853) [µM] | MIC K. pneumoniae [3] [µM] | MIC E. coli (E. coli ATCC 10536 [6]) [µM] | MIC S. aureus (S. aureus ATCC 12600 [4]) [µM] | other results
N.N.[Cl][Pt][Cl] [Cisplatin, reference compound] | 18.1 ± 1.2 | 0.6 | 2.6 ± 1.2 | 4.5 | 4.4 ± 1.2 | 2.5 |  |  |  |  |  | 
C[C@@H](N)[C@H](O)CCCCCCCC(=O)CCCCCCCCCCCCCC[C@@H](O[C@@H]1O[C@H](CO)[C@H](O)[C@H](O)[C@H]1O)[C@@H](C)N [Compound 2, rhizochalin] |  | 1.0 |  | 2.2 |  | 1.8 |  |  |  |  |  | IC50 ([1]; Homo sapiens, MDA-MB-231, 96 h): 4.59 ± 1.22 µM; MIC (A. baumannii ATCC 19606): 6.29 ± 0.02 µM (≈ 3.98 µg/mL); MIC (P. aeruginosa ATCC 27853): 3.84 ± 0.82 µM (≈ 2.43 µg/mL); MIC [3]: 8.52 ± 3.1 µM (≈ 5.39 µg/mL); IC50 (HeLa cells): 7.11 µM; MIC (S. aureus ATCC 12600 [4]): 3.64 ± 0.47 µM (≈ 2.3 µg/mL); IC50 [5]: 4.25 ± 1.28 µM; IC50 (HCC70 TNBC cell line; Homo sapiens, HCC70, 96 h): 1.94 ± 1.13 µM; MIC (E. coli ATCC 10536 [6]): 6.15 ± 0.04 µM (≈ 3.89 µg/mL); IC50 ([2]; Homo sapiens, MCF7, 96 h): 2.43 ± 1.17 µM
CC(N)C(O)CCCCCCCCCCCCCCC(=O)CCCCCCCC(O)C(C)N (stereo not shown) [Compound 2b, rhizochalinin] | 6.78 ± 1.3 | 3.1 | 4.97 ± 1.2 | 4.2 | 21.4 ± 1.2 | 1.0 | 55.7 ± 0.85 (≈ 26.2 µg/mL) | >50 | 23.78 ± 0.15 (≈ 11.2 µg/mL) | 49.1 ± 3.42 (≈ 23.1 µg/mL) |  | 
CCn1cc(C(=O)O)c(=O)c2ccc(C)nc21 [Nalidixic acid, reference compound] |  |  |  |  |  |  |  |  |  |  |  | MIC (A. baumannii ATCC 19606): 1.28 ± 0.92 µM (≈ 0.297 µg/mL); MIC (P. aeruginosa ATCC 27853): 0.17 ± 0.01 µM (≈ 0.0395 µg/mL); Bactericidal endpoint, E. coli, in words (E. coli ATCC 10536 [7]): did not achieve bactericidal endpoints; MIC [3]: 28.8 ± 1.09 µM (≈ 6.7 µg/mL); MIC (E. coli ATCC 10536 [6]): 0.47 ± 0.22 µM (≈ 0.109 µg/mL)
CO[C@@H]1[C@@H](OC(N)=O)[C@@H](O)[C@H](Oc2ccc3c(O)c(NC(=O)c4ccc(O)c(CC=C(C)C)c4)c(=O)oc3c2C)OC1(C)C [Novobiocin, reference compound] |  |  |  |  |  |  |  |  |  |  |  | MIC (S. aureus ATCC 12600 [4]): 0.002 ± 0.002 µM (≈ 0.00123 µg/mL); Bactericidal endpoint, S. aureus, in words (S. aureus ATCC 12600 [8]): did not achieve bactericidal endpoints
oceanin [Compound 4b] | 6.36 ± 1.4 | 10.4 | 117 ± 1.4 | 0.6 | 8.39 ± 1.39 | 7.9 | >50 | >50 | >50 | >50 | >50 | 
pentaperbenzoyl oceanin [Compound 4c] |  |  |  |  |  |  | >50 | >50 | >50 | >50 | >50 | 
pentaperbenzoyl rhizochalinin C [Compound 3c] |  |  |  |  |  |  | >50 | >50 | >50 | >50 | >50 | 
rhizochalinin C [Compound 3b] | 6.78 ± 1.2 | 4.3 | 6.43 ± 1.1 | 4.5 | 26.4 ± 1.2 | 1.1 | >50 | >50 | >50 | >50 | >50 | 
tetraperbenzoyl rhizochalinin [Compound 2c] |  |  |  |  |  |  | >50 | >50 | >50 | >50 | >50 | 
